Values belong to the molecule of their own block, whether it stands above or below them. Active and inactive are the calls of the source. No cut-off for these calls is given here.
Key:
Nucleic Acid = assay: Ratio of drug level in brain to blood in ddY mouse at 11.1 kBq, iv after 15 min by gamma counting; assay type: ADME, organism-based
Intestine = assay: Drug uptake in ddY mouse intestine at 11.1 kBq, iv after 5 min by gamma counting; assay type: ADME, organism-based; settings: in vivo
How it was run: (§1)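 Male ddY mice (6 weeks, 30–35 g) received about 11.1 kBq [125I]tracer in 0.1 mL i.v. via tail vein. Killed at set times, organs dissected and weighed, radioactivity gamma counted. Reported as % injected dose/g tissue, mean ± SD, n = 5–6.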

Liver [1] = assay: Drug uptake in ddY mouse liver at 11.1 kBq, iv after 60 min by gamma counting; assay type: ADME, organism-based; settings: in vivo, 1 h
How it was run: (§2)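 Male ddY mice (6 weeks, 30–35 g) were given about 11.1 kBq of [125I]tracer in 0.1 mL i.v. via the tail vein. At each time point the animals were killed and organs dissected, weighed and gamma-counted. Uptake is expressed as % injected dose per gram of tissue, mean ± SD, n = 5–6.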

Mus musculus [2] = assay: In vivo binding affinity to GlyT1 in ddY mouse brain medullary region at 33.3 kBq, iv after 60 mins in presence of N-Me-SSR504734 2 mg/kg, iv administered 15 mins prior to compound administration relative to control; assay type: functional, Medulla of organ
Brain [3] = assay: Drug uptake in ddY mouse brain at 11.1 kBq, iv after 5 min by gamma counting; assay type: ADME, organism-based; settings: in vivo; how it was run: as §1
Liver [4] = assay: Drug uptake in ddY mouse liver at 11.1 kBq, iv after 30 min by gamma counting; assay type: ADME, organism-based; settings: in vivo, 0.5 h; how it was run: as §2
Spleen = assay: Drug uptake in ddY mouse spleen at 11.1 kBq, iv after 180 min by gamma counting; assay type: ADME, organism-based; settings: in vivo, 3 h; how it was run: as §2
Brain [5] = assay: Drug uptake in ddY mouse brain at 11.1 kBq, iv after 60 min by gamma counting; assay type: ADME, organism-based; settings: in vivo, 1 h; how it was run: as §1
Stomach [6] = assay: Drug uptake in ddY mouse stomach at 11.1 kBq, iv after 60 min by gamma counting; assay type: ADME, organism-based; settings: in vivo, 1 h; how it was run: as §2
Lung [7] = assay: Drug uptake in ddY mouse lung at 11.1 kBq, iv after 60 min by gamma counting; assay type: ADME, organism-based; settings: in vivo, 1 h; how it was run: as §2
Blood = assay: Drug uptake in ddY mouse blood at 11.1 kBq, iv after 0.5 min by gamma counting; assay type: ADME, organism-based; settings: in vivo; how it was run: as §1
Pancreas = assay: Drug uptake in ddY mouse pancreas at 11.1 kBq, iv after 60 min by gamma counting; assay type: ADME, organism-based; settings: in vivo, 1 h; how it was run: as §2
Kidney = assay: Drug uptake in ddY mouse kidney at 11.1 kBq, iv after 60 min by gamma counting; assay type: ADME, organism-based; settings: in vivo, 1 h; how it was run: as §2
Lung [8] = assay: Drug uptake in ddY mouse lung at 11.1 kBq, iv after 0.5 min by gamma counting; assay type: ADME, organism-based; settings: in vivo; how it was run: as §2
Stomach [9] = assay: Drug uptake in ddY mouse stomach at 11.1 kBq, iv after 15 min by gamma counting; assay type: ADME, organism-based; settings: in vivo; how it was run: as §2
Mus musculus [10] = assay: In vivo binding affinity to GlyT1 in ddY mouse brain medullary region at 200 kBq, iv after 60 mins by autoradiography relative to control; assay type: functional, organism-based; settings: Medulla of organ, tested as the 125I-labelled form
How it was run: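 Male ddY mice were injected iv with [125I]5 (200 kBq) and killed 60 min post-injection. For blocking, unlabeled blocker (2 mg/kg) was given iv 15 min before the tracer. Frozen brain sagittal sections (20 μm) were exposed to an imaging plate for 7 days. Regional radioactivity was read as PSL/mm² (n = 5) and compared with control by Kruskal–Wallis with Dunn's post-test.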

[11] = target: T1, Sodium- and chloride-dependent glycine transporter 1 (Rattus norvegicus) (UniProt P28572); assay: Binding affinity to GlyT1 in rat brain striatum at 0.03 to 0.04 nM preincubated for 20 mins in binding buffer before compound addition measured after 30 mins by autoradiography in presence of 1 mM GlyT1 substrate glycine relative to control; assay type: tissue-based; settings: tested as the 125I-labelled form
T1 sequence (whole entry): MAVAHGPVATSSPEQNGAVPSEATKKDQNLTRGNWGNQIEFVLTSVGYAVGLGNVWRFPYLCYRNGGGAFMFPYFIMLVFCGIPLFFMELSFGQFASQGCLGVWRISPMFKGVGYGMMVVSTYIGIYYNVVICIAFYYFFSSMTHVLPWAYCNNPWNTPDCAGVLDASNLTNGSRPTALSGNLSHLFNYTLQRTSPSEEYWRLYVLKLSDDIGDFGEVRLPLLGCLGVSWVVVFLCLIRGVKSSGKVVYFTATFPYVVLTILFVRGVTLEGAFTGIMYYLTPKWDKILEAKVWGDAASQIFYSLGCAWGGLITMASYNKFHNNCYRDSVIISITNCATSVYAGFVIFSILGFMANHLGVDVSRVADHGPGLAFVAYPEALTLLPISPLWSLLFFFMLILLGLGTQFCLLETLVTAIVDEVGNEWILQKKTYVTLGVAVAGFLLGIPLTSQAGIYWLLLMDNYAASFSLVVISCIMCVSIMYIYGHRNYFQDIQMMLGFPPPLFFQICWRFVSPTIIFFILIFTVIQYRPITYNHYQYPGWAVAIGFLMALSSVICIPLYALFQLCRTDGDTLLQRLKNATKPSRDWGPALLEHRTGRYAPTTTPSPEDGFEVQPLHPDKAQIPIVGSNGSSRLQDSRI

[12] = target: T1, Sodium- and chloride-dependent glycine transporter 1 (Rattus norvegicus); assay: Binding affinity to GlyT1 in rat brain striatum at 0.03 to 0.04 nM preincubated for 20 mins in binding buffer before compound addition measured after 30 mins by autoradiography in presence of 0.01 mM GlyT1 inhibitor ALX5407 relative to control; assay type: tissue-based; settings: tested as the 125I-labelled form
Mus musculus [13] = assay: In vivo binding affinity to GlyT1 in ddY mouse brain cerebral cortex at 200 kBq, iv after 60 mins by autoradiography relative to control; assay type: functional, organism-based; settings: tested as the 125I-labelled form
How it was run: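 Ex vivo autoradiography in mice given 200 kBq [125I]tracer i.v. and killed at 60 min. Brains were removed, frozen on dry ice and cut into 20 µm sagittal cryosections, which were exposed to an imaging plate for 7 days. Regional signal was quantified as PSL/mm² (n = 5) and compared to control by Kruskal–Wallis with Dunn's post-test.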

[14] = target: T1, Sodium- and chloride-dependent glycine transporter 1 (Rattus norvegicus); assay: Binding affinity to GlyT1 in rat brain thalamus at 0.03 to 0.04 nM preincubated for 20 mins in binding buffer before compound addition measured after 30 mins by autoradiography in presence of 0.01 mM GlyT1 inhibitor HPCP relative to control; assay type: tissue-based; settings: tested as the 125I-labelled form
Mus musculus [15] = assay: In vivo binding affinity to GlyT1 in ddY mouse brain striatum at 33.3 kBq, iv after 60 mins in presence of SSR504734 2 mg/kg, iv administered 15 mins prior to compound administration relative to control; assay type: functional, organism-based; set-up: dose 2 mg/kg; settings: tested as the 125I-labelled form
[16] = target: T1, Sodium- and chloride-dependent glycine transporter 1 (Rattus norvegicus); assay: Binding affinity to GlyT1 in rat brain cerebral cortex at 0.03 to 0.04 nM preincubated for 20 mins in binding buffer before compound addition measured after 30 mins by autoradiography in presence of 0.01 mM GlyT2 inhibitor ORG25543 relative to control; assay type: tissue-based; settings: tested as the 125I-labelled form
How it was run: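 Rat brain sagittal sections (20 µm) preincubated 20 min at 25 °C in Tris-HCl buffer pH 7.5 (NaCl, KCl, MgCl2, CaCl2), then 30 min at 25 °C with [125I] tracer (100 kBq, 0.03–0.04 nM) plus competitor (10 µM; glycine 1 or 10 mM). Cold washes, imaging plate 3 days, ROI PSL minus background per mm². % control from ≥triplicate slices, three rats.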

Ratio (Nucleic Acid): 2.42
Drug uptake (Intestine): 2.47 % ID/g
Drug uptake (Liver [1]): 16.04 % ID/g
Drug uptake (Brain [3]): 1.33 % ID/g
Drug uptake (Liver [4]): 14.74 % ID/g
Drug uptake (Spleen): 3.41 % ID/g
Drug uptake (Brain [5]): 1.85 % ID/g
Drug uptake (Stomach [6]): 8.26 % ID/g
Drug uptake (Lung [7]): 12.09 % ID/g
Drug uptake (Blood): 1.35 % ID/g
Drug uptake (Pancreas): 9.51 % ID/g
Drug uptake (Kidney): 8.27 % ID/g
Drug uptake (Lung [8]): 17.19 % ID/g
Drug uptake (Stomach [9]): 5.22 % ID/g
Structure (SMILES): CN1CCCC[C@H]1[C@@H](NC(=O)c1cccc(C(F)(F)F)c1[125I])c1ccccc1
Activity (Mus musculus [2]): 47%

Activity [11]: 122%
Activity [12]: 46.7%
Activity [14]: 22.5%
Activity [16]: 95.1%
Structure (SMILES): CN1CCCC[C@H]1[C@@H](NC(=O)c1cccc(C(F)(F)F)c1I)c1ccccc1
Activity (Mus musculus [10]): Active
Activity (Mus musculus [13]): inactive
Activity (Mus musculus [15]): inactive

— ChEMBL document CHEMBL1938298, “Synthesis and characterization of [¹²⁵I]2-iodo N-[(S)-{(S)-1-methylpiperidin-2-yl}(phenyl)methyl]3-trifluoromethyl-benzamide as novel imaging probe for glycine transporter 1” (Bioorg Med Chem, 2011)
